Reference: ChEMBL document CHEMBL3627607, “A Novel Pyrazolopyridine with in Vivo Activity in Plasmodium berghei- and Plasmodium falciparum-Infected Mouse Models from Structure-Activity Relationship Studies around the Core of Recently Identified Antimalarial Imidazopyridazines” (J Med Chem, 2015)

Legend:
[1] = Selectivity index, ratio of IC50 for African green monkey VERO cells to IC50 for multidrug resistant Plasmodium falciparum K1; format: toxicity, cell-based; conditions: read-out: Ratio IC50
[2] = Selectivity index, ratio of IC50 for African green monkey VERO cells to IC50 for Plasmodium falciparum NF54; format: toxicity, cell-based; conditions: read-out: Ratio IC50
Plasmodium berghei = experiment: Antiplasmodial activity against Plasmodium berghei ANKA expressing GFP infected in mouse assessed as means survival days at 3 mg/kg, po qd for 4 days; format: functional
In short: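 Mice (n = 3) infected with GFP-transfected P. berghei ANKA. Compounds dissolved or suspended in HPMC vehicle (0.5% w/v hydroxypropylmethylcellulose, 0.5% v/v benzyl alcohol, 0.4% v/v Tween 80, 0.9% w/v NaCl in water). Dosed orally 4, 24, 48 and 72 h after infection. Parasitemia read by flow cytometry (detection limit 0.1%). Survival recorded as mean survival time in days.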

[3] = Drug level in mouse blood at 50 mg/kg, po after 4 hrs; format: ADME, organism-based; conditions: read-out: Drug uptake
In short: (§1)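 Snapshot whole-blood levels of parent and its sulfone metabolite at 1, 4 and 24 h after the first 50 mg/kg oral dose. Samples came from the P. berghei-infected efficacy mice, dosed in HPMC suspension vehicle.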

Blood [4] = experiment: Drug metabolism in mouse assessed as 5-(3-(Cyclopropylsulfonyl)phenyl)-3-(4-(methylsulfonyl)-phenyl)pyrazolo[1,5-a]pyridine level in blood at 50 mg/kg, po after 1 hr; format: ADME, organism-based; conditions: in vivo, read-out: Drug metabolism; in short: as §1
Blood [5] = experiment: Drug metabolism in mouse assessed as 5-(3-(Cyclopropylsulfonyl)phenyl)-3-(4-(methylsulfonyl)-phenyl)pyrazolo[1,5-a]pyridine level in blood at 50 mg/kg, po after 24 hrs; format: ADME, organism-based; conditions: in vivo; in short: as §1
Rattus norvegicus = experiment: Half life in rat at 5 mg/kg, iv; format: ADME, organism-based; conditions: in vivo
[6] = Tmax in Plasmodium falciparum 3D7 infected in non-myelodepleted NOD-SCID IL2Rgammanull mouse engrafted with human erythrocytes at 0.1 mg/kg, po; format: ADME, organism-based; conditions: in vivo
In short: (§2)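 Engrafted NSG (scid IL2Rgc null) mice infected with P. falciparum were given one oral dose per day for four days. Blood was sampled to measure parent and its sulfone metabolite.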

[7] = Cmax in Plasmodium falciparum 3D7 infected in non-myelodepleted NOD-SCID IL2Rgammanull mouse engrafted with human erythrocytes at 0.5 mg/kg, po; format: ADME, organism-based; design: dose 0.5 mg/kg, route oral; conditions: in vivo; in short: as §2
[8] = Tmax in Plasmodium falciparum 3D7 infected in non-myelodepleted NOD-SCID IL2Rgammanull mouse engrafted with human erythrocytes at 1.5 mg/kg, po; format: ADME, organism-based; conditions: in vivo
In short: (§3)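 Humanized NSG mice infected with P. falciparum received one oral dose per day for 4 consecutive days. Blood was sampled for exposure, with levels of both parent and its main active metabolite measured. Tmax was taken from the blood concentration–time profile after oral dosing.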

[9] = Tmax in Plasmodium falciparum 3D7 infected in non-myelodepleted NOD-SCID IL2Rgammanull mouse engrafted with human erythrocytes at 10 mg/kg, po; format: ADME, organism-based; conditions: in vivo; in short: as §3
[10] = Cmax in Plasmodium falciparum 3D7 infected in non-myelodepleted NOD-SCID IL2Rgammanull mouse engrafted with human erythrocytes at 30 mg/kg, po; format: ADME, organism-based; design: dose 30 mg/kg, route oral; conditions: in vivo; in short: as §2
[11] = AUC (0 to 23 hrs) in Plasmodium falciparum 3D7 infected in non-myelodepleted NOD-SCID IL2Rgammanull mouse engrafted with human erythrocytes at 30 mg/kg, po; format: ADME, organism-based; design: dose 30 mg/kg, time < 23 hr, route oral; conditions: in vivo; in short: as §2
Blood [12] = experiment: Drug metabolism in rat blood assessed as 5-(3-(Cyclopropylsulfonyl)phenyl)-3-(4-(methylsulfonyl)-phenyl)pyrazolo[1,5-a]pyridine formation at 20 mg/kg, po and 5 mg/kg, iv by LC-MS/MS analysis; format: ADME, organism-based; conditions: in vivo
In short: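 Metabolites identified by LC-ESI-MS/MS in blood samples from the rat PK study (oral and intravenous dosing).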

C[S+]([O-])c1ccc(-c2cnn3ccc(-c4cccc(S(=O)(=O)C5CC5)c4)cc23)cc1 (centres undefined)
selectivity ratio [1]: > 1000
selectivity ratio [2]: > 1000
MSD (Plasmodium berghei): 7 days
concentration at 4 h [3]: 1.78 µM
concentration (Blood [4]): 7.9 µM
Drug metabolism (Blood [5]): 3.1 µM
t1/2 (Rattus norvegicus): 162 min
Tmax [6]: 15 min
Cmax [7]: 4 ng/mL
Tmax [8]: 30 min
Tmax [9]: 120 min
Cmax [10]: 226 ng/mL
AUC(0-t) at 23 h [11]: 1240 ng·h/mL
Drug metabolism (Blood [12]): metabolite_detected
